Test results as given in ChEMBL document CHEMBL5674882, “Benzolactam-related compounds promote apoptosis of HIV-infected human cells via protein kinase C-induced HIV latency reversal” (J Biol Chem, 2019).
Active and inactive are the calls of the source. No cut-off for these calls is given here.

Experiments:
[1] = target: T1, Protein kinase C (PKC) (Homo sapiens) (UniProt O94806+P41743+P17252+P05129+Q05655+P05771+Q05513+Q02156+P24723+Q15139+Q04759); assay: Activation of PKC in human ACH-2 cells infected with latent HIV-1 assessed as reversal of HIV-1 latency by measuring increase in p24 antigen level at 1 to 10000 nM incubated for 48 hrs by chemiluminescent enzyme immunoassay; type: cell-based; conditions: ACH-2 cell line, filed as activator, dose 1-10000 nM
Outline: (§1)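 ACH-2 or U1 cells (5 × 10^5 cells/ml) incubated 48 h with graded drug concentrations. Supernatant p24 antigen measured by automated chemiluminescent immunoassay. EC50 calculated taking the maximum response with excess PMA as 100%. Means ± S.D. of three independent experiments.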

[2] = target: T1, Protein kinase C (PKC) (Homo sapiens); assay: Activation of PKC in human U1 cells infected with latent HIV-1 assessed as reversal of HIV-1 latency by measuring increase in p24 antigen level at 1 to 10000 nM incubated for 48 hrs by chemiluminescent enzyme immunoassay; type: cell-based; conditions: filed as activator, dose 1-10000 nM; outline: as §1
[3] = Toxicity in human PBMC assessed as reduction in cell viability after 5 days by WST8 assay; type: cell-based; conditions: time 5 day
Outline: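 PBMC from a healthy donor exposed to drug, with viability determined at day 5. CC50 is the concentration reducing viability by 50%.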

ACH-2 cell line [4] = assay: Induction of apoptosis in human ACH-2 cells at 1 uM after 48 hrs by PI/annexin-V staining based flow cytometry; type: functional
U1 [5] = assay: Induction of apoptosis in human U1 cells at 1 uM after 48 hrs by PI/annexin-V staining based flow cytometry; type: functional
[6] = target: T1, Protein kinase C (PKC) (Homo sapiens); assay: Activation of PKC in human J-Lat 10.6 cells infected with latent HIV-1 assessed as reversal of HIV-1 latency by measuring increase of GFP-positive cells at 100 to 400 nM in presence of 1 uM SAHA incubated for 24 hrs by flow cytometry; type: cell-based; conditions: filed as activator, dose 100-400 nM
[7] = target: T1, Protein kinase C (PKC) (Homo sapiens); assay: Activation of PKC in human J-Lat 10.6 cells infected with latent HIV-1 assessed as reversal of HIV-1 latency by measuring increase of GFP-positive cells at 400 nM incubated for 24 hrs by flow cytometry; type: cell-based; conditions: filed as activator
[8] = target: T1, Protein kinase C (PKC) (Homo sapiens); assay: Synergistic activation of PKC in human J-Lat 10.6 cells infected with latent HIV-1 assessed as reversal of HIV-1 latency by measuring increase of GFP-positive cells at 400 nM in presence of 500 nM JQ1 incubated for 24 hrs by flow cytometry; type: cell-based; conditions: filed as activator
Outline: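 J-Lat 10.6 cells at 5 × 10^5 cells/ml treated 24 h alone or with 500 nm JQ1. GFP-positive cells counted by flow cytometry. Fraction affected normalised to PMA response after subtracting the no-drug value. Synergy by Bliss independence (Δfaxy). Mean ± S.D. of three independent experiments.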

ACH-2 cell line [9] = assay: Induction of apoptosis in human ACH-2 cells at 1 uM incubated for 48 hrs after pre-incubated for 2 hrs with 20 uM caspase inhibitor Q-VD-Oph by propidium iodide/annexin-V staining based flow cytometry; type: functional, cell-based
Outline: (§2)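 ACH-2 or U1 cells pretreated 2 h with 20 µM pan-caspase inhibitor Q-VD-Oph, then exposed to 1 µM compound for 48 h. Annexin-V/PI staining by flow cytometry; apoptotic proportions compared with and without Q-VD-Oph. Mean ± S.D.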

U1 [10] = assay: Induction of apoptosis in human U1 cells at 1 uM incubated for 48 hrs after pre-incubated for 2 hrs with 20 uM caspase inhibitor Q-VD-Oph by propidium iodide/annexin-V staining based flow cytometry relative to compound alone control; type: functional; set-up: scale not given: the % may be the effect or the level left; outline: as §2
U1 [11] = assay: Induction of apoptosis in human U1 cells at 1 uM incubated for 48 hrs by propidium iodide/annexin-V staining based flow cytometry; type: functional
[12] = target: T1, Protein kinase C (PKC) (Homo sapiens); assay: Activation of PKC in human J-Lat 6.3 cells infected with latent HIV-1 assessed as reversal of HIV-1 latency by measuring increase of GFP-positive cells at 10 uM in presence of PKC alpha/beta/gamma inhibitor GF109203X incubated for 24 hrs by flow cytometry; type: cell-based
Outline: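 J-Lat 6.3 cells pretreated 3 h with a PKC inhibitor: Gö 6983 1 µM, Gö 6976 1 µM, GF 109203X 1 µM, PKCθ/δ inhibitor 10 µM, or Rottlerin 1 µM. Then exposed to 10 µM compound for 24 h; GFP-positive cells counted by flow cytometry. Mean ± S.D.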

[13] = Toxicity in human CD4+ T-cells assessed as elevation of supernatant cytokine concentrations of IL-13 incubated for 24 hrs by bead-based immunoassay; conditions: cd4+ t cell
Outline: (§3)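 Purified CD4+ T-cells from healthy donors treated 24 h with 1 μm drug, 1 μm JQ1, or the combination. IL-2, IL-5, IL-6, IL-13, TNFα and IFN-γ in supernatants measured by flow-cytometry bead-based Th1/Th2 immunoassay. Run in duplicate.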

[14] = Toxicity in human CD4+ T-cells assessed as increase in ratio of CD25+ cells incubated for 24 hrs by flow cytometry; type: cell-based; conditions: cd4+ t cell
Outline: (§4)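 Primary CD4+ T-cells from healthy donors treated with drug for 24 h. Cells stained with anti-CD25 and anti-CD69 antibodies (plus CD3, CD4, HLA-DR) for 30 min on ice, then marker-positive proportions quantified by flow cytometry.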

[15] = Toxicity in human CD4+ T-cells assessed as increase in ratio of CD69+ cells incubated for 24 hrs by flow cytometry; type: cell-based; conditions: cd4+ t cell; outline: as §4
[16] = Toxicity in human CD4+ T-cells assessed as elevation of supernatant cytokine concentrations of TNFalpha incubated for 24 hrs by bead-based immunoassay; conditions: cd4+ t cell; outline: as §3
[17] = Toxicity in human CD4+ T-cells assessed as elevation of supernatant cytokine concentrations of IL-2 incubated for 24 hrs in presence of JQ1 by bead-based immunoassay; conditions: cd4+ t cell; outline: as §3
[18] = Toxicity in human CD4+ T-cells assessed as elevation of supernatant cytokine concentrations of TNFalpha incubated for 24 hrs in presence of JQ1 by bead-based immunoassay; conditions: cd4+ t cell; outline: as §3
J-Lat 6.3 [19] = assay: Induction of apoptosis in human J-Lat 6.3 cells at 1 uM incubated for 48 hrs by propidium iodide/annexin-V staining based flow cytometry (reference value: 3.16%); type: functional
U1 [20] = assay: Induction of apoptosis in human U1 cells assessed as caspase-3 activation at 1 uM incubated for 24 hrs by flow cytometry; type: functional
Outline: (§5)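 Cells fixed in 1% paraformaldehyde, permeabilized, stained 30 min on ice with anti-active caspase-3 mAb, and analysed by flow cytometry. Three independent experiments.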

J-Lat 6.3 [21] = assay: Induction of apoptosis in human J-Lat 6.3 cells assessed as caspase-3 activation at 1 uM incubated for 24 hrs by flow cytometry; type: functional; outline: as §5
J-Lat 6.3 (Homo sapiens) = assay: Induction of apoptosis in human J-Lat 6.3 cells at 1 uM incubated for 48 hrs after pre-incubated for 2 hrs with 20 uM caspase inhibitor Q-VD-Oph by propidium iodide/annexin-V staining based flow cytometry

Structure (SMILES): CCCCCCCCCCc1ccc2c(c1)N(C)[C@@H](C(C)C)C(=O)N[C@H](CO)C2
- Activity [1]: Active
- Activity [2]: Active
- CC50 at 120 h [3]: 39.9 µM
- Activity (ACH-2 cell line [4]): 59.7%
- Activity (U1 [5]): 30.4%
- Activity [6]: Active
- Activity [7]: 42.2%
- Activity [8]: 73.1%
- Activity (ACH-2 cell line [9]): inactive
- Activity (U1 [10]): 20%
- Activity (U1 [11]): 28.4%
- Activity [12]: inactive
- Activity [13]: Toxic
- Activity [14]: Non-Toxic
- Activity [15]: Non-Toxic
- Activity [16]: Toxic
- Activity [17]: Non-Toxic
- Activity [18]: Non-Toxic
- Activity (J-Lat 6.3 [19]): 17%
- Activity (U1 [20]): 24.9%
- Activity (J-Lat 6.3 [21]): 12.2%
- Activity (J-Lat 6.3 (Homo sapiens)): inactive
